Assay [1] concerns LNCaP. The assay can be described thus: Cytotoxicity against androgen-dependent human LNCAP cells with T877A AR mutant after 72 hrs by MTT assay. It counts as functional, cell-based. Summed up: (§1)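 Cells seeded at 6000–7000 per well in RPMI 1640 with 10% FBS, penicillin and streptomycin, left overnight, then exposed to a range of concentrations from DMSO stock (final DMSO 0.5%) for 72 h. MTT added for a further 2 h and formazan from viable cells read. IC50 taken from survival curves, 50% inhibition relative to 0.5% DMSO control; top concentration 150 µM.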

For assay [2], the system named is PC-3. Description: Cytotoxicity against androgen-independent human PC3 cells after 72 hrs by MTT assay. It counts as functional, cell-based. The note with it: PC-3, 72 h. Summed up:
as §1
For orientation: Tetrazolium assays rely on reduction of a dye to a coloured formazan, in cell work by metabolically active cells.

The test system of assay [3] is T1, Androgen receptor (Homo sapiens), P10275 [H875Y].
T1 sequence (whole entry): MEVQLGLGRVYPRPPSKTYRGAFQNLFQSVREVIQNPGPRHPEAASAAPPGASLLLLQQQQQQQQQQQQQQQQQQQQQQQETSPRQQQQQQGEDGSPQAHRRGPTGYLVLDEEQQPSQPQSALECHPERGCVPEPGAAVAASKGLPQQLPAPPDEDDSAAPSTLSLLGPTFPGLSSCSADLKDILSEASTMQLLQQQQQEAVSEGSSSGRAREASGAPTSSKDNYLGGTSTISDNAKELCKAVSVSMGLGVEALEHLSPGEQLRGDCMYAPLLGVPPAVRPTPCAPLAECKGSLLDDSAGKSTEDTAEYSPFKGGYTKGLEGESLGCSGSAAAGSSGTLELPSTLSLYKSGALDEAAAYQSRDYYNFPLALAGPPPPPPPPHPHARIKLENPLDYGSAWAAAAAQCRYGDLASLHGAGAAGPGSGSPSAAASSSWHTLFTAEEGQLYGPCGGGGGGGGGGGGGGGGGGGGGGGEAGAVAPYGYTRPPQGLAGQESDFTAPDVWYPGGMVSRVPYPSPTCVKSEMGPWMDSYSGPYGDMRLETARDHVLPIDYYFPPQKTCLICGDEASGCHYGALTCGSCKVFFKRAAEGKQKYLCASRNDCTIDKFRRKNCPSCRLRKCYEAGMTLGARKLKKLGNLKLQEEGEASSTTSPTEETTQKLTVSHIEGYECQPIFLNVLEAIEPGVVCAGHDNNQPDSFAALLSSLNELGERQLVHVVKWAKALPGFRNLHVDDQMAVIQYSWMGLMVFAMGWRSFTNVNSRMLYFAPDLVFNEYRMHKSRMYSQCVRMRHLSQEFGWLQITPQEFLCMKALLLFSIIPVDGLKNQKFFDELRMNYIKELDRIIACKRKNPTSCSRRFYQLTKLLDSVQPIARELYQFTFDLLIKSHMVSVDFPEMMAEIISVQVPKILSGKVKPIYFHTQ
The assay can be described thus: Antagonist activity at androgen receptor H874Y mutant in human PC3 cells transiently transfected with pCMV-MMTV-Luc assessed as suppression of DHT-induced receptor transactivation. It counts as functional, cell-based. The note with it: PC-3. The gist of the method: (§2)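 PC-3 cells seeded 24 h before co-transfection with MMTV-luciferase reporter (100 ng), the wild-type, T877A, W741C or H874Y AR plasmid (10 ng) and Renilla null luciferase (10 ng) using Lipofectamine 2000. Medium switched after 5 h to phenol red-free RPMI 1640 with 10% charcoal-stripped FBS. After 16 h, 0.1 nM DHT ± compound (0.1, 1.0 µM) for 24 h. Dual-luciferase read-out, Renilla-standardized, normalized to DHT alone (100%).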

For assay [4], the target named is T2, Androgen receptor (Homo sapiens) (UniProt P10275).
T2 sequence (whole entry): T1 sequence (whole entry) with Y875H
Description: Antagonist activity at wild type androgen receptor in human PC3 cells transiently transfected with pCMV-MMTV-Luc assessed as suppression of DHT-induced receptor transactivation. The following applies: PC-3. In kind it is functional, cell-based. The gist of the method: as §2

The nature of assay [5]: Cytotoxicity against human RWPE1 cells after 72 hrs by MTT assay. In kind it is cell-based. The note with it: RWPE-1, 72 h. The gist of the method: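 Non-tumorigenic prostate epithelial line plated at 6000–7000 cells per well in keratinocyte serum-free medium with 0.05 mg/mL bovine pituitary extract and 5 ng/mL EGF; overnight attachment, then compounds at various concentrations in 0.5% final DMSO for 72 h. MTT 2 h, formazan read; IC50 from survival curves versus DMSO control.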

Molecules are shown by their SMILES. Positions count from the first letter of the chain named.

In general, IC50 refers to the concentration that gives 50% inhibition. Low readings indicate inhibition by little substance, high ones a need for much substance. In the case of `CC1=C(/C=C/C(=O)/C=C/c2cccc(C(F)(F)F)c2)C(C)(C)CCC1O` (stereo not given), the 50% inhibitory concentration (IC50) in assay [1] was 740 nM; in assay [2], 3500 nM; in assay [5] it was 730 nM. The Activity result in assay [3] and in assay [4] was “Dose-dependent effect” each time.

Values taken from ChEMBL document CHEMBL1136847, “Syntheses and potential anti-prostate cancer activities of ionone-based chalcones” (Bioorg Med Chem Lett, 2009).
